Test results reported in ChEMBL document CHEMBL4393712, “Discovery of chalcone-modified estradiol analogs as antitumour agents that Inhibit tumour angiogenesis and epithelial to mesenchymal transition” (Eur J Med Chem, 2019).
Calls of active or inactive are those of the source. No cut-off for these calls is given here.

Assays:
[1] = Hepatotoxicity in nude mouse xenografted with human MCF7 cells assessed as slight increase in serum alkaline phosphatase level at 22.5 to 45 mg/kg/day, ip administered for 21 days by biochemical automatic analyzer; format: toxicity, organism-based; settings: in vivo, 504 h
[2] = Toxicity in nude mouse xenografted with human MCF7 cells assessed as effect on lung morphological changes at 22.5 to 45 mg/kg/day, ip administered for 21 days by HE staining analysis; format: organism-based; settings: in vivo, 504 h
[3] = system: MCF7; experiment: Inhibition of epithelial-mesenchymal transition in human MCF7 cells assessed as decrease in N-cadherin expression level at 2 to 10 uM after 48 hrs by Western blot analysis; format: functional, cell-based
Outline: (§1)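 MCF-7 cells in RPMI 1640 with 10% FBS, 37 °C, 5% CO2, exposed to no drug, 2 or 10 µM for 48 h. RIPA lysates, BCA quantitation, 8% SDS-PAGE, PVDF transfer, primary antibodies overnight 4 °C, secondary 2 h RT, ECL and densitometry for ZO-1, E-cadherin, N-cadherin, vimentin. Mean ± SD of 3 independent tests.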

[4] = system: HUVEC; experiment: Antimigratory activity against HUVEC at 2 to 10 uM measured after 24 hrs by transwell assay; format: functional, cell-based; settings: Homo sapiens
Outline: (§2)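 Cells seeded on upper side of polycarbonate transwell filters in serum-free medium, drug at 0, 2 or 10 µM; complete serum-containing medium in lower chamber as chemoattractant. After 24 h migrated cells fixed in 4% paraformaldehyde 20 min, crystal violet stained 20 min, imaged and counted. Three independent experiments.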

[5] = system: HEK293; experiment: Cytotoxicity against human HEK293 cells measured after 48 to 72 hrs by MTT assay; format: cell-based
Outline: (§3)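 Cells seeded at 3 × 10^3 per well in 96-well plates, incubated overnight, then given fresh medium with a range of drug concentrations for 48 h or 72 h. MTT added (final 500 µg/mL) for 4 h, formazan dissolved in DMSO, absorbance at 570 nm; IC50 derived. Mean ± SD of 3 independent tests.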

[6] = system: HUVEC; experiment: Reduction in VEGFR expression in HUVEC at 2 to 10 uM after 48 hrs by Western blot analysis; format: functional, cell-based; settings: Homo sapiens
Outline: (§4)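 HUVECs grown in RPMI 1640 with 10% FBS, 37 °C, 5% CO2; treated with no drug, 2 or 10 µM for 48 h. Lysed in RIPA with protease/phosphatase inhibitors on ice 30 min, protein by BCA, 8% SDS-PAGE, PVDF transfer, milk block, primary antibody overnight 4 °C, secondary 2 h RT; ECL detection, densitometry. Probed VEGF-R, FAK, p-FAK, SHC.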

[7] = Toxicity in nude mouse xenografted with human MCF7 cells assessed as liver edema at 22.5 to 45 mg/kg/day, ip administered for 21 days by HE staining analysis; format: organism-based; settings: in vivo, 504 h
[8] = system: ECa-109 cell line; experiment: Antitumour activity against human EC109 cells assessed as cell growth inhibition measured after 72 hrs by SRB assay; format: functional, cell-based; settings: ECa-109, 72 h
Outline: (§5)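 Exponentially growing cells trypsinized, seeded at 5 × 10^4 cells/mL in 96-well plates, cultured overnight, then exposed to compounds for 72 h. Cells fixed with 10% TCA 1 h, stained with SRB 15 min, dye dissolved in Tris-HCl, absorbance read; 50% growth-inhibitory concentration calculated.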

[9] = system: MCF7; experiment: Antimigratory activity against human MCF7 cells at 2 to 10 uM measured after 48 hrs by wound healing assay; format: functional, cell-based
Outline: (§6)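 Cells seeded in 6-well plates, monolayer scratched with pipette tip, washed twice, kept in medium with 2% FBS. Gaps imaged, then drug added (0, 2 or 10 µM for HUVEC and MCF-7); gaps re-imaged after 48 h and migration rate calculated. Three independent experiments; one-way ANOVA.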

[10] = system: HET-1A; experiment: Cytotoxicity against human HET-1A cells assessed as reduction in cell viability measured after 48 to 72 hrs by MTT assay; format: cell-based; outline: as §3
[11] = Toxicity in nude mouse xenografted with human MCF7 cells assessed as effect on heart morphological changes at 22.5 to 45 mg/kg/day, ip administered for 21 days by HE staining analysis; format: organism-based; settings: in vivo, 504 h
[12] = Hepatotoxicity in nude mouse xenografted with human MCF7 cells assessed as slight increase in serum alanine transaminase level at 22.5 to 45 mg/kg/day, ip administered for 21 days by biochemical automatic analyzer; format: toxicity, organism-based; settings: in vivo, 504 h
[13] = system: MCF7; experiment: Antimigratory activity against human MCF7 cells at 2 to 10 uM measured after 24 hrs by transwell assay; format: functional, cell-based; outline: as §2
[14] = system: GES1; experiment: Cytotoxicity against human GES-1 cells assessed as reduction in cell viability measured after 48 to 72 hrs by MTT assay; format: cell-based; outline: as §3
[15] = system: MGC-803; experiment: Cytotoxicity against human MGC803 cells assessed as reduction in cell viability measured after 48 to 72 hrs by MTT assay; format: cell-based; outline: as §3
[16] = system: SK-N-SH; experiment: Antitumour activity against human SK-N-SH cells assessed as cell growth inhibition measured after 72 hrs by SRB assay; format: functional, cell-based; outline: as §5
[17] = system: HUVEC; experiment: Reduction in SHC expression in HUVEC at 2 to 10 uM after 48 hrs by Western blot analysis; format: functional, cell-based; settings: Homo sapiens; outline: as §4
[18] = system: MCF7; experiment: Inhibition of epithelial-mesenchymal transition in human MCF7 cells assessed as increase in ZO-1 expression level at 2 to 10 uM after 48 hrs by Western blot analysis; format: functional, cell-based; outline: as §1
[19] = Toxicity in nude mouse xenografted with human MCF7 cells assessed as effect on kidney morphological changes at 22.5 to 45 mg/kg/day, ip administered for 21 days by HE staining analysis; format: organism-based; settings: in vivo, 504 h
[20] = Solubility of the compound in water; format: physicochemical; settings: buffer
[21] = Toxicity in nude mouse xenografted with human MCF7 cells assessed as increase in body weight at 22.5 to 45 mg/kg/day, ip administered for 21 days; format: organism-based; settings: in vivo, 504 h
Outline: (§7)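 Nude mice (male/female, 4–6 weeks) injected subcutaneously in right forelimb with 5 × 10^7 MCF-7 cells in 200 µL saline; at mean tumour 100 mm3 randomized (n = 5/group): saline 0.2 mL/day, 22.5 or 45 mg/kg/day ip for 21 days. Body weight and tumour volume (length × width²/2) every other day; tumours weighed at day 21.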

[22] = system: A549; experiment: Antitumour activity against human A549 cells assessed as cell growth inhibition measured after 72 hrs by SRB assay; format: functional, cell-based; settings: A549, 72 h; outline: as §5
[23] = system: HUVEC; experiment: Antimigratory activity against HUVEC at 2 to 10 uM measured after 48 hrs by wound healing assay; format: functional, cell-based; settings: Homo sapiens; outline: as §6
[24] = system: HUVEC; experiment: Cytotoxicity against HUVEC assessed as reduction in cell viability measured after 48 to 72 hrs by MTT assay; format: cell-based; settings: human; outline: as §3
[25] = system: MCF7; experiment: Cytotoxicity against human MCF7 cells assessed as reduction in cell viability measured after 48 to 72 hrs by MTT assay; format: cell-based; outline: as §3
[26] = system: B16; experiment: Antitumour activity against mouse B16 cells assessed as cell growth inhibition measured after 72 hrs by SRB assay; format: functional, cell-based; settings: B16, 72 h; outline: as §5
[27] = system: MCF7; experiment: Antitumour activity against human MCF7 cells xenografted in nude mouse assessed as decrease in tumour volume at 22.5 to 45 mg/kg/day, ip administered for 21 days; format: functional, organism-based; outline: as §7
[28] = system: MCF7; experiment: Antitumour activity against human MCF7 cells xenografted in nude mouse assessed as decrease in tumour weight at 22.5 to 45 mg/kg/day, ip administered for 21 days; format: functional, organism-based; outline: as §7
[29] = Toxicity in nude mouse xenografted with human MCF7 cells assessed as effect on spleen morphological changes at 22.5 to 45 mg/kg/day, ip administered for 21 days by HE staining analysis; format: organism-based; settings: in vivo, 504 h

For `COc1cc2c(cc1O)CC[C@@H]1[C@@H]2CC[C@]2(C)C(=O)/C(=C/c3ccc(Cl)cc3)C[C@@H]12`, the Activity [1] was “Toxic”, the Activity [2] was “Non-Toxic” and the inhibition [3] was “Active”. For the same molecule, the Activity [4] was “Active”, the IC50 [5] was greater than 100 µM and the inhibition [6] was “Active”. For the same molecule, the Activity [7] was “Toxic”, the IC50 [8] was 14.7 µM and the Activity [9] was “Active”. For the same molecule, the IC50 [10] was greater than 100 µM, the Activity [11] was “Non-Toxic” and the Activity [12] was “Toxic”. For the same molecule, the Activity [13] was “Active”, the Activity [14] was “Toxic” and the Activity [15] was “Toxic”. The IC50 [16] was 24.7 µM, the inhibition [17] was “Active” and the inhibition [18] was “Active”. The Activity [19] was “Non-Toxic”, the solubility [20] was “Soluble” and the Activity [21] was “Non-Toxic”. The IC50 [22] was 23.2 µM, the Activity [23] was “Active” and the Activity [24] was “Toxic”. For the same molecule, the IC50 [25] was 77 µM, the IC50 [26] was 17.9 µM and the inhibition [27] was “Active”. For the same molecule, the inhibition [28] was “Active” and the Activity [29] was “Non-Toxic”.
